Our source for the EC50 and CC50 values is ChEMBL document CHEMBL1145896, “5-Substituted-2,4-diamino-6-[2-(phosphonomethoxy)ethoxy]pyrimidines-acyclic nucleoside phosphonate analogues with antiviral activity” (J Med Chem, 2003).

SMILES strings stand for the structures.

Assay [1] is described as follows: Antiviral activity against vaccinia virus in HEL ([…]) cells. The assay is classed as functional, cell-based.
Assay [2] deals with Human immunodeficiency virus 1. In words: Antiviral activity against HIV-1 (IIIB) in CEM (human leukemia) cells. The assay is classed as functional, organism-based. The conditions noted are these: ccrf-cem. The method in brief:
(§1)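 Human CEM cells (~3 × 10^5 cells/mL) were infected with 100 CCID50 per mL of HIV-1 (IIIB) or HIV-2 (ROD) and seeded into wells containing compound dilutions. After 4 days at 37 °C, syncytium (giant cell) formation was examined microscopically.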

Another assay concerns CCRF-CEM. In words: Cytotoxicity against CEM (human lymphoblastic leukemia) cells in vitro. It is filed as functional.
In assay [3] the test system is Human immunodeficiency virus 2. Description: Antiviral activity against HIV-2 (ROD) in CEM (human leukemia) cells. The assay is classed as functional, organism-based. The conditions noted are these: ccrf-cem. Put shortly: as §1
For assay [4], the system named is Cytomegalovirus. Description: Antiviral activity against Davis strain of cytomegalovirus (CMV) in HEL ([…]) cells. The assay is classed as functional, organism-based. The method in brief: (§2)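 Inhibition of virus-induced cytopathicity. HSV-1 and HSV-2 were tested in E6SM cells; VZV and CMV in HEL cells. Confluent monolayers were inoculated with 100 CCID50 of virus. After 1–2 h adsorption, residual virus was removed and compound was added at serial concentrations (400, 200, 100, ... μg/mL). Cytopathicity was scored once untreated infected controls reached complete CPE.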

Assay [5] is described as follows: Antiviral activity against G strain of HSV-2 in E6SM cells. It is filed as functional, cell-based, herpes simplex virus. The method in brief: as §2
Assay [6] can be described thus: Antiviral activity against KOS strain of HSV-1 in E6SM cells. The assay is classed as functional, cell-based, herpes simplex virus. The method in brief:
as §2

For assay [7], the system named is Cytomegalovirus. Description: Antiviral activity against AD169 strain of cytomegalovirus (CMV) in HEL ([…]) cells. The assay is classed as functional, organism-based. The method in brief:
as §2

The test system of assay [8] is Human alphaherpesvirus 3. In words: Antiviral activity against OKA strain of VZV in HEL ([…]) cells. The assay is classed as functional, organism-based. The arrangement: unit not given here. Put shortly: as §2
The subject of assay [9] is Human alphaherpesvirus 3. In words: Antiviral activity against 07/1 strain of VZV in HEL ([…]) cells. The assay is classed as functional, organism-based. The method in brief:
as §2

The test system of assay [10] is Moloney murine sarcoma virus. In words: Antiviral activity against murine sarcoma virus. The assay is classed as functional, organism-based. The method in brief:
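Murine C3H/3T3 embryo fibroblasts were seeded at 5 × 10^5 cells/mL. After 24 h, cells were infected with 80 focus-forming units of MSV (from mouse tumours) for 90–120 min at 37 °C. Medium was then replaced by fresh medium containing varied compound concentrations, and MSV-induced transformation was the read-out.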

Assay [11] can be described thus: Antiviral activity against KOS strain of HSV-1; ND=No data. The assay is classed as functional, herpes simplex virus. Put shortly: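 Confluent E6SM cell cultures in 96-well plates were inoculated with 100 CCID50 virus. After 1–2 h adsorption, inoculum was removed and test compound was added at 400, 200, 100, ... µg/mL.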

What is called CC50 is the concentration that lowers cell viability or growth by half. Take `CCOC(=O)Cc1c(N)nc(N)n(CCOCP(=O)(O)O)c1=O`: the EC50 is reported as above 1.2 uM ml-1 in [1]; above 0.3 uM ml-1 in assay [2]; 0.11 uM ml-1 in assay [3]; above 0.15 uM ml-1 with Cytomegalovirus [4]; above 1.2 uM ml-1 in assay [5]; above 1.2 uM ml-1 in [6]. Also, the EC50 in the assay with Cytomegalovirus [7] was above 0.15 uM ml-1; in the assay with Human alphaherpesvirus 3 [8], above 0.15; in the assay on Human alphaherpesvirus 3 [9], above 0.15 uM ml-1; in [10], 0.011 uM ml-1. In the assay on CCRF-CEM, this molecule had a CC50 above 300 µM.

Regarding `Nc1nc(N)n(CCOCP(=O)(O)O)c(=O)c1-c1ccccc1`, the EC50 was above 1.2 uM ml-1 in [1]; above 0.3 uM ml-1 in assay [2]; above 0.3 uM ml-1 in assay [3]; above 0.15 uM ml-1 with Cytomegalovirus [4]; above 1.2 uM ml-1 in assay [5]; above 1.2 uM ml-1 in [6]. In addition, the EC50 in the assay on Cytomegalovirus [7] is above 0.15 uM ml-1; in the assay with Human alphaherpesvirus 3 [8], above 0.15; in the assay with Human alphaherpesvirus 3 [9], above 0.15 uM ml-1; in [10], above 1.12 uM ml-1. Besides, the CC50 with CCRF-CEM was above 300 µM.

Consider `Nc1cc(OCCOCP(=O)(O)O)nc(N)n1`, for which the EC50 in assay [1] was 0.18 uM ml-1; in [2] it was 0.003 uM ml-1; in assay [3] it was 0.0016 uM ml-1; with Cytomegalovirus [4], above 0.19 uM ml-1; in [5], 0.033 uM ml-1; in assay [6], 0.025 uM ml-1. Moreover, the EC50 was above 0.19 uM ml-1 with Cytomegalovirus [7], 0.0045 in the assay with Human alphaherpesvirus 3 [8], 0.0095 uM ml-1 in the assay with Human alphaherpesvirus 3 [9] and 0.00015 uM ml-1 in assay [10]. Further, the CC50 in the assay on CCRF-CEM turned out to be 42 µM.

In the case of `Cc1c(N)nc(N)nc1OCCOCP(=O)(O)O`, the EC50 in assay [1] was above 1.2 uM ml-1; in assay [2] it was 0.00043 uM ml-1; in [3] it was 0.00031 uM ml-1; in the assay with Cytomegalovirus [4], above 0.15 uM ml-1; in assay [5] it was above 1.2 uM ml-1; in assay [6] it was above 1.2 uM ml-1. Further, the EC50 is given as above 0.15 uM ml-1 with Cytomegalovirus [7], 0.018 in the assay on Human alphaherpesvirus 3 [8], 0.042 uM ml-1 with Human alphaherpesvirus 3 [9] and 0.00022 uM ml-1 in [10]. In the assay with CCRF-CEM, this molecule gave a CC50 of 15 µM.

`CCOC(=O)Cc1c(N)nc(N)nc1OCCOCP(=O)(O)O`: the EC50 is on record as above 1.2 uM ml-1 in assay [1]; above 0.3 uM ml-1 in [2]; 0.078 uM ml-1 in [3]; above 0.15 uM ml-1 in the assay on Cytomegalovirus [4]; above 1.2 uM ml-1 in assay [5]; above 1.2 uM ml-1 in assay [6]. For the same molecule, the EC50 is on record as above 0.15 uM ml-1 in the assay with Cytomegalovirus [7], above 0.15 in the assay with Human alphaherpesvirus 3 [8], above 0.15 uM ml-1 in the assay with Human alphaherpesvirus 3 [9] and 0.035 uM ml-1 in assay [10]. Besides, in the assay with CCRF-CEM, the CC50 was above 300 µM.

As to `Nc1nc(N)c(C2CC2)c(OCCOCP(=O)(O)O)n1`, the EC50 in [2] was above 0.3 uM ml-1; in assay [3] it was above 0.3 uM ml-1; in assay [11], above 1.2 uM ml-1; in [10], above 1.12 uM ml-1. In the assay on CCRF-CEM, the cytotoxic concentration (CC50) was above 300 µM.
